{"data": "Assay results of several laboratories", "target": "5-hydroxytryptamine receptor 2C (HTR2C, Homo sapiens, UniProt P28335)", "Sequence (P28335 33-458, as in one of the studies)": "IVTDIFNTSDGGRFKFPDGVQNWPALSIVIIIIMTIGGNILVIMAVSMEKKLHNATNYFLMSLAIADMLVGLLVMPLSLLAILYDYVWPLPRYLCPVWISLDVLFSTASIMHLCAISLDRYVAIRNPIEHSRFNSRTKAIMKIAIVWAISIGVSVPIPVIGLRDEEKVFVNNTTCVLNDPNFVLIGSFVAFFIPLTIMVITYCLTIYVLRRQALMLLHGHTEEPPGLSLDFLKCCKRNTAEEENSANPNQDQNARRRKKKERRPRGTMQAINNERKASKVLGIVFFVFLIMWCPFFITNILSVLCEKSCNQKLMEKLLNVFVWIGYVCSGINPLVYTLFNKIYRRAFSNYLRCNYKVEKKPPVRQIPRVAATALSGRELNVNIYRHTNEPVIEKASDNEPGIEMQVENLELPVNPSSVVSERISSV", "note": "Lines come from different studies, so protocols differ."}
{"SMILES": "CN(CCCCNC(=O)c1cc2ccccc2[nH]1)[C@@H]1Cc2cccc3[nH]c(=O)n(c23)C1", "test": "ligand displacement, radioligand", "measurement": "Ki", "value": "2440 nM"}
{"SMILES": "CNc1nc2cc(OCCCCN3CCC(c4cccc(Cl)c4Cl)CC3)ccc2s1", "test": "cell-free assay, radioligand", "measurement": "Ki", "value": "73 nM"}
{"SMILES": "COc1cc(OC)c(C(=O)CCCCN2CCC3(CC2)NC(=O)NC3=O)cc1NS(=O)(=O)c1ccc(C(F)(F)F)cc1", "test": "ligand displacement, radioligand", "measurement": "Ki", "value": "0.99 nM"}
{"SMILES": "CC1Cc2ccccc2N1C(=O)NCCCCN(C)[C@@H]1Cc2cccc3[nH]c(=O)n(c23)C1 (mixture of isomers)", "test": "ligand displacement, radioligand", "measurement": "Ki", "value": "> 10000 nM"}
{"SMILES": "C#CCOCCOc1ccc2c3c1C1CCCC1N3CCNC2 (racemic)", "test": "calcium signal, agonist, fluorescence", "measurement": "EC50", "value": "53.4 nM"}
{"SMILES": "CN(Cc1ccc(NC(=O)C2=Cc3cc(-c4ccc(OCCCF)cc4)ccc3CCC2)cc1)C1CCOCC1", "test": "ligand displacement, radioligand", "measurement": "Ki", "value": "1020 nM"}
{"SMILES": "OC[C@@]12C[C@@H]1[C@@H](n1cnc3c(N[C@@H](C4CCC4)C4CC4)nc(I)nc31)[C@H](O)[C@@H]2O", "test": "calcium signal, antagonist", "measurement": "Kb", "value": "148 nM"}
{"SMILES": "C#CCOCCOCCOc1ccc2c3c1C1CCCC1N3CCNC2 (racemic)", "test": "calcium signal, agonist, fluorescence", "measurement": "EC50", "value": "237 nM"}
{"SMILES": "O=C1c2ccccc2CCN1CCCCN1CCN(c2cccc(Cl)c2Cl)CC1", "test": "ligand displacement, radioligand", "measurement": "Ki", "value": "354 nM"}
{"SMILES": "Fc1ccc(CCCCN2CCN(c3ccccn3)CC2)cc1", "test": "ligand displacement, radioligand", "measurement": "Ki", "value": "> 10000 nM"}
{"SMILES": "CC(C)(C)c1cc(C(C)(C)CO)c(O)cc1NC(=O)c1c[nH]c2ccccc2c1=O", "test": "ligand displacement, radioligand", "measurement": "Ki", "value": "1550 nM"}
{"SMILES": "Cc1nc2cc(OCCCCN3CCN(c4cccc(Cl)c4Cl)CC3)ccc2s1", "test": "cell-free assay, radioligand", "measurement": "Ki", "value": "160 nM"}
{"SMILES": "CCCCN1CCC(COC(=O)c2ccc(N)c(OCF)c2)CC1", "test": "cell-free assay, radioligand", "measurement": "Ki", "value": "> 10000 nM"}
